Source: ChEMBL document CHEMBL1949627, “Novel triacsin C analogs as potential antivirals against rotavirus infections” (Eur J Med Chem, 2012)
pEC50: −log10 of the molar value. Calls of active or inactive are those of the source. The rule behind the calls is not given here.

Columns and labels:
[1] = Cytotoxicity against monkey MA104 cells after 24 hrs; type: cell-based, Macaca mulatta; settings: rhesus monkey, read-out: TD50
Summary of the method: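 Confluent MA104 cells exposed to a range of compound concentrations for 24 hrs; cytotoxicity read with a non-radioactive cytotoxicity (CytoTox 96) kit; TD50 derived by the Litchfield–Wilcoxon method.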

Rotavirus [2] = experiment: Antiviral activity against Rotavirus SA11 in MA104 cells assessed as inhibition of viral replication after 24 hrs by immunofluorescent assay and Western blotting analysis; type: functional; settings: SA11, MA104, 24 h, read-out: ED50 (the source's name)
Summary of the method: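 Confluent MA104 monolayers infected 1 hr, PBS-washed, then given MEM with compound or DMSO (0.1%) plus trypsin 1 μg/ml. VP6 tracked by IFA (methanol fixation, anti-VP6 mAb, FITC secondary) or Western blot (β-actin control). ED50 derived from TCID50 titers at 24 hr post infection, MOI 0.05, by Litchfield–Wilcoxon.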

Huh-7 = experiment: Inhibition of lipogenesis in human HuH7 cells assessed as inhibition of increase in lipid droplets at 1 uM after 72 hrs by NBD-cholesterol based fluorescence analysis; type: functional, cell-based
Summary of the method: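 Confluent uninfected Huh-7 cells, in which lipid droplets form spontaneously, treated with compound or 0.1% DMSO for 72 hrs. Medium then replaced with NBD-cholesterol (1 μg/ml) for a further 12 hrs. Cells fixed in 4% formaldehyde for 10 min, PBS-washed, and lipid-droplet fluorescence examined by fluorescence microscopy.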

[3] = Therapeutic index, ratio of TD50 for monkey MA104 cells to ED50 for Rotavirus SA11; type: cell-based; settings: read-out: Ratio TD50/ED50
Summary of the method: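 TD50: confluent MA104 cells exposed to graded compound concentrations for 24 hrs, cytotoxicity read with CytoTox 96 non-radioactive kit, Litchfield–Wilcoxon fit. ED50: SA11-infected MA104 (MOI 0.05) treated with compound plus trypsin 1 μg/ml, TCID50 titers at 24 hr, Litchfield–Wilcoxon. Index is TD50 divided by ED50.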

Rotavirus [4] = experiment: Antiviral activity against Rotavirus Wa in MA104 cells assessed as inhibition of viral replication after 24 hrs by immunofluorescent assay and Western blotting analysis; type: functional, organism-based
MA104 = experiment: Inhibition of lipogenesis in monkey MA104 cells infected with Rotavirus SA11 assessed as inhibition of increase in lipid droplets at 1 uM after 10 hrs by NBD-cholesterol based fluorescence analysis; type: functional, cell-based; settings: Macaca mulatta
Summary of the method: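 Confluent MA104 cells, mock- or SA11-infected at MOI 10, incubated with compound or 0.1% DMSO in medium with NBD-cholesterol 1 μg/ml and trypsin 1 μg/ml. Fixed at 10 hr post infection in 4% formaldehyde for 10 min, PBS-washed twice; lipid-droplet fluorescence viewed by fluorescence microscopy.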

Rotavirus [5] = experiment: Virucidal activity against Rotavirus SA11 in MA104 cells assessed as reduction in viral titer at 100 uM pretreated for 2 hrs prior infection measured after 12 hrs postinfection by Western blotting analysis; type: functional, organism-based
Rotavirus [6] = experiment: Virucidal activity against Rotavirus SA11 in MA104 cells assessed as reduction in viral titer at 100 uM pretreated for 2 hrs prior infection measured after 12 hrs postinfection by immunofluorescent assay; type: functional, organism-based

C=C(C)[C@@H]1CC[C@]2(C(=O)O)CC[C@]3(C)[C@H](CC[C@@H]4[C@@]5(C)CC[C@H](O)C(C)(C)[C@@H]5CC[C@]43C)[C@@H]12 [BETULINIC ACID]
CC50 at 24 h [1]: 27.8 µM
pEC50 (Rotavirus [2]): 4.65

CCC/C=C/C/C=C/C=C/CNc1ccc(C(=O)O)cc1
CC50 at 24 h [1]: 28.5 µM
inhibition (Huh-7): Dose-dependent effect
selectivity ratio [3]: 285
pEC50 (Rotavirus [2]): 7.00
inhibition (Rotavirus [4]): Active
inhibition (MA104): Active
inhibition (Rotavirus [5]): inactive
inhibition (Rotavirus [6]): inactive

CCC/C=C/C/C=C/C=C/C=N/N1CCCS1(=O)=O
CC50 at 24 h [1]: 86.4 µM
inhibition (Huh-7): Dose-dependent effect
pEC50 (Rotavirus [2]): 5.66
inhibition (Rotavirus [4]): Active
inhibition (MA104): Active

CCC/C=C/C/C=C/C=C/C=N/NS(=O)(=O)CCCCl
CC50 at 24 h [1]: 86.3 µM
pEC50 (Rotavirus [2]): 4.94
inhibition (Rotavirus [4]): Active

CCC/C=C/C/C=C/C=C/C=N/NS(=O)(=O)C(C)C
CC50 at 24 h [1]: 90.2 µM
pEC50 (Rotavirus [2]): 5.01
inhibition (Rotavirus [4]): Active

C=C1C(=O)O[C@H](CCCCCCCC)[C@H]1C(=O)O
CC50 at 24 h [1]: 28.5 µM
pEC50 (Rotavirus [2]): 4.67

O=C(Nc1ccccc1)Nc1ccc(-c2ccc(C(=O)[C@@H]3CCC[C@H]3C(=O)O)cc2)cc1
CC50 at 24 h [1]: 85.4 µM
pEC50 (Rotavirus [2]): 4.63

Cc1c(C)c2c(c(C)c1O)CCC(C)(COc1ccc(CC3SC(=O)NC3=O)cc1)O2 (stereo unspecified) [TROGLITAZONE]
CC50 at 24 h [1]: 18.5 µM
pEC50 (Rotavirus [2]): 5.24

CCC/C=C/C/C=C/C=C/C=C/C#N
CC50 at 24 h [1]: 78.8 µM
pEC50 (Rotavirus [2]): 4.67
inhibition (Rotavirus [4]): Active

C/C=C/C/C=C/CCC(=O)[C@H]1O[C@H]1C(N)=O [CERULENIN]
CC50 at 24 h [1]: 56.7 µM
pEC50 (Rotavirus [2]): 4.55

CCC/C=C/C/C=C/C=C/C=N/NN=O [TRIACSIN C]
CC50 at 24 h [1]: 49.6 µM
inhibition (Huh-7): Dose-dependent effect
selectivity ratio [3]: 248
pEC50 (Rotavirus [2]): 6.70
inhibition (MA104): Active
inhibition (Rotavirus [5]): inactive
inhibition (Rotavirus [6]): inactive

CCC/C=C/C/C=C/C=C/C=N/NS(=O)(=O)CCl
CC50 at 24 h [1]: 74 µM
pEC50 (Rotavirus [2]): 5.06
inhibition (Rotavirus [4]): Active

CCCCCCCCCCCCCCCCNc1ccc(C(=O)O)cc1 [CETABEN]
CC50 at 24 h [1]: 75.5 µM
pEC50 (Rotavirus [2]): 4.95

CCCCCCCCCCC(C)(C)C(=O)Nc1c(OC)cc(OC)cc1OC [CL-976]
CC50 at 24 h [1]: 8.5 µM
pEC50 (Rotavirus [2]): 5.37
